Source: publication PMC6220361 (Molecular Pharmaceutics, 2018)
Where two headings read alike, the source gives them in different places. Blank lines part the entries; values can stand above or below the molecule they belong to.

Key:
SP1–7 binding site [1] = assay: Dynamic PET imaging, blocking experiments; format: in vivo, Wistar rats
Procedure, shortened: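 Healthy male Wistar rats (200–320 g) under isoflurane (3% induction, 1–2.5% maintenance, in oxygen). A 5 min CT or 15 min MRI preceded the i.v. tail-vein tracer bolus and a 60 min dynamic PET scan. Blockers were SP1–7 (5% DMSO in saline), 185 nmol·kg–1 i.p. 15 min before, or the unlabeled tracer analogue (20% EtOH in saline), 3 μmol·kg–1 slow i.v. 3 or 20 min before. Read-out was manual brain/spinal cord ROI SUV ± SD.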

SP1–7 binding site [2] = details: rat spinal cord membranes preparation; cited from earlier work
SP1–7 binding site [3] = details: read-out: binding; rat ventral tegmental area; cited from earlier work
Caco-2 cell monolayer = details: cited from earlier work
[4] = mouse plasma; cited from earlier work
[5] = self-blocking, i.v. 3 μmol·kg^–1, 3 min prior to tracer
[6] = blocker i.p. 185 nmol·kg^–1, 15 min prior to tracer

- blocking of [^11C]1 brain uptake (SP1–7 binding site [1]; blocker i.v. 3 μmol·kg^–1, 20 min prior to tracer): did not block brain uptake
- blocking of [^11C]1 spinal cord uptake (SP1–7 binding site [1]; self-blocking, 3 or 20 min prior to tracer injection): did not show any blocking
Molecule: NC(=O)[C@H](Cc1ccccc1)NC(=O)OCc1ccccc1 [compound 1, (S)-Benzyl (1-Amino-1-oxo-3-phenylpropan-2-yl)carbamate]
- Ki (SP1–7 binding site [2]): 5.2 nM

- blocking of [^11C]2 brain uptake (SP1–7 binding site [1]; [5]): did not show any blocking effect
- blocking of [^11C]2 spinal cord uptake (SP1–7 binding site [1]; [5]): did not show any blocking effect
Molecule: NC(=O)[C@@H](Cc1ccccc1)NC(=O)OCc1ccccc1 [compound 2, (R)-Benzyl (1-Amino-1-oxo-3-phenylpropan-2-yl)carbamate]

- blocking of [^11C]1 brain uptake (SP1–7 binding site [1]; [6]): did not block brain uptake
- blocking of [^11C]1 spinal cord uptake (SP1–7 binding site [1]; [6]): moderate blocking
Molecule: H-Arg-Pro-Lys-Pro-Gln-Gln-Phe-OH (H-RPKPQQF-OH) [SP1–7]
- Ki (SP1–7 binding site [3]): 3.9 nM
- permeability (Caco-2 cell monolayer): failed to display any measurable permeability
- in vitro half-life [4]: 4.4 min
